Compound activity from PubChem.
ABCB1 inh – inhibitors of human ABCB1 transporter, ABCG2 counter-screen; P08183; actives 0.067% (n = 190,000); CCRF-Adr cells, JC-1 efflux, flow cytometry; inhibition, % at 6.6 µM; in the data active = inhibition above about 40%;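 note: 0% = vehicle and 100% = reference inhibitor; higher value means more JC-1 retained so stronger ABCB1 efflux block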
Efflux pump inh – blocks antifungal efflux pumps in multiplex yeast assay | S. cerevisiae Candida pump triplex, Nile Red efflux | inhibition, % at 10 µM | actives 0.44% (n = 330,000);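 active = plate passing quality check with inhibition over a set limit, or well fluorescence over plate mean plus 4 SD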;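 note: Nile Red retained in pooled yeast measured as flow cytometry median fluorescence; 0% = buffer negative control and 100% = Enniatin B positive control; higher means more Nile Red kept so more efflux inhibition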
MEKK2 mut-MEK5 – signal of MEK5 binding to mutant human MEKK2 PB1 domain; bead flow cytometry, Alexa488-MEK5 binding to MEKK2 mutant; percent response, % at 10 µM; actives 0.35% (n = 290,000); in the data active = percent response above about 24%, passing the limit was not always enough
MEKK3 PB1 HTS – modulators (inhibitors or enhancers) of MEK5 binding to human MEKK3 PB1 domain; bead-based flow cytometry, Alexa488-MEK5 binding to MEKK3; actives lie on both sides; 0 = blocked by unlabeled MEK5, 100 = vehicle; binding response (% of control), % at 10 µM; actives 1.4% (n = 290,000); AID 1529;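 active = binding response more than 3 SD above or below the average of its plate-row segment, actives on both sides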;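 note: Alexa488 bead fluorescence after subtracting the streptavidin-only scavenger bead signal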
MEKK2 WT-MEK5 – raises or lowers MEK5 binding to wildtype human MEKK2 PB1 domain | bead flow cytometry, Alexa488-MEK5 binding to MEKK2 WT; actives lie on both sides | actives 1.1% (n = 290,000) | binding response (% of control), % at 10 µM; in the data active = binding response below about 67% or above about 130%
ABCG2 inh – inhibitors of human ABCG2 transporter, ABCB1 counter-screen; Q9UNQ0; IgMXP3 cells, JC-1 efflux, flow cytometry; inhibition, % at 6.6 µM; actives 0.1% (n = 190,000);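 active = inhibition above 80%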;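 note: 0% = DMSO and 100% = nicardipine control wells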
Target sequence (Q9UNQ0 whole entry, looked up): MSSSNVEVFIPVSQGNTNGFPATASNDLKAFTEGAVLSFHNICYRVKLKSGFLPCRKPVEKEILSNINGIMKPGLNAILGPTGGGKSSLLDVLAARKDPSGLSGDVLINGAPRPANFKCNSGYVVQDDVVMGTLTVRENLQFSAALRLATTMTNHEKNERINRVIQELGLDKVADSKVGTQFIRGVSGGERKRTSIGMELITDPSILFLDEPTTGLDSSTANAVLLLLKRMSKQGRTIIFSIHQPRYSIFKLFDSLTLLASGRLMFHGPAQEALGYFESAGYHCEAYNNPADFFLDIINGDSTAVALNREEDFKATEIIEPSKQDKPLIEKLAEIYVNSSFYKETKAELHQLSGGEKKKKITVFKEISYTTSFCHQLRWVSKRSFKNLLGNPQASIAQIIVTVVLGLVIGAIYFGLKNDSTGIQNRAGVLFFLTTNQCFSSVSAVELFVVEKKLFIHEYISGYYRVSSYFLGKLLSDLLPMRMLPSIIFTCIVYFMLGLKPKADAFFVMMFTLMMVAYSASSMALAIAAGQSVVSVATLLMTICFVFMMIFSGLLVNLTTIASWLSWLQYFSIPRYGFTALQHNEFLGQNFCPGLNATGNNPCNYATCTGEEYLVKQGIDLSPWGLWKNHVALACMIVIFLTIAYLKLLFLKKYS
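material = IgMXP3 (ABCG2) plus far-red-tagged CCRF-Adr (ABCB1) cells | amount = 3 million cells/mL, equal mix of both lines | also added = JC-1 transporter substrate | dosing = one concentration, 6.6 µM final | schedule = 10 min at 25 °C | measured by = flow cytometric JC-1 green MFI at 530 nm | read-out basis = percent efflux inhibition, scaled nicardipine 100% to DMSO 0%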
MEKK2wt confirm – raises or lowers MEK5 binding to wildtype human MEKK2, retest; shares compounds with MEKK3 PB1 HTS; bead flow cytometry, Alexa488-MEK5 binding to MEKK2 WT; actives lie on both sides; binding response (% of control), % at 10 µM; actives 2.4% (n = 5,900); AID 1892; in the data active = binding response below about 16% or above about 210%; inactive = in between
MEKK2mut confirm – signal of MEK5 binding to mutant human MEKK2, retest | shares compounds with MEKK3 PB1 HTS | bead flow cytometry, Alexa488-MEK5 binding to MEKK2 mutant | percent response, % at 10 µM | actives 2% (n = 5,900) | AID 1893; in the data active = percent response mostly above about 71%, no sharp cut-off; inactive = mostly below about 38%;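 note: higher means compound restores mutant binding toward wildtype level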
MEKK3 confirm – MEKK3-MEK5 PB1 inhibition, single concentration confirmation. shares compounds with MEKK3 PB1 HTS. bead flow cytometry, Alexa488-MEK5 binding to MEKK3; active compounds read low. binding response (% of control), % at 10 µM. actives 1.8% (n = 5,900). AID 1894;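 active = binding response below 72% of control, or above a set upper limit, though filed actives all read lower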;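 note: 100% = DMSO only wells and 0% = binding blocked by excess unlabeled MEK5; lower values mean stronger disruption of MEK5 binding to MEKK3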
An asterisk follows results filed as active; nt = no result given; ! = not confirmed by another sample; [ ] = another dose, or the depositor's remark. Hits are enriched below; roughly 2.5% of the tested compounds scored in any of these assays.

SMILES | ABCB1 inh | Efflux pump inh | MEKK2 mut-MEK5 | MEKK3 PB1 HTS | MEKK2 WT-MEK5 | ABCG2 inh | MEKK2wt confirm | MEKK2mut confirm | MEKK3 confirm
COC(=O)Cn1c(N2CCCC2)nc2c1c(=O)n(C)c(=O)n2C | nt | 0 | 30* | 112 | 115 | nt | 101 | -3 | 101
O=C(Nc1ccccc1C(=O)O)c1cccc(NC(=O)c2ccco2)c1 | nt | 1 | -2 | 92 | 93 | nt | nt | nt | nt
CN(C)c1ccc(C(=O)NN2C(=O)c3ccccc3C2=O)cc1 | 0 | 0 | 1 | 132* | 120 | 0 | 104 | 1 | 103
Cc1cccc(Cc2c(C)nc3nc(SCC(=O)NCc4ccco4)nn3c2C)c1 | 0 | 0 | 7 | 126* | 122 | 0 | 102 | -1 | 101
O=C(NCCN1CCN(Cc2ccccc2)CC1)Nc1cc(Cl)cc(Cl)c1 | nt | 0 | 34 | 106 | 139* | nt | 144 | 31 | 108
O=[N+]([O-])c1ccc(C[n+]2cccc3ccccc32)cc1 | 0 | 0 | 98* | 104 | 84 | -1 | 94 | -30 | 96
COC(=O)/C(=C/c1ccc2c(c1)c1ccccc1n2C)NC(=O)c1ccccc1 | 2 | 0 | -1 | 73*[inhibitor] | 99 | 5 | 105 | -1 | 105
COc1ccc2nc(C)cc(N/N=C/c3cccc(OC)c3O)c2c1 | nt | 0 | 72* | 116 | 260* | nt | 236* | 79* | 106
CN(C)c1ccc(/C=c2/sc3n(c2=O)NC2(c4ccccc4)N(C)C(=O)N(C)C2(c2ccccc2)N=3)cc1 (stereo not drawn) | 2 | 0 | -1 | 98 | 96 | 1 | nt | nt | nt
CC(C)c1ccc(N(CC(=O)NC2CCCC2)C(=O)CCC(=O)Nc2nccs2)cc1 | nt | 0 | -5 | 98 | 91 | nt | nt | nt | nt
O=C(c1cccc([N+](=O)[O-])c1)N1CCN(c2ncccn2)CC1 | nt | 0 | 32* | 106 | 98 | nt | 101 | -4 | 100
COc1cc(/C=N/n2nnnc2N)cc(OC)c1OC | nt | 0 | 4 | 103 | 103 | nt | nt | nt | nt
O=C(COC(=O)c1cc(=O)[nH]c2ccccc12)NCCc1ccccc1 | nt | 0 | nt | nt | nt | nt | nt | nt | nt
COc1ccc(S(=O)(=O)Nc2cc(C(C)C)c(O)cc2C)cc1 | 0 | 0 | -4 | 91 | 92 | 0 | nt | nt | nt
O=C1c2ccccc2-c2nc3ccccc3nc21 | 0 | 0 | -27 | 67*[inhibitor] | 72 | -2 | 94 | -7 | 99
COC(=O)c1c(NC(=O)CN2CCN(C(=O)c3ccco3)CC2)c2c(C)cccc2n1C | 1 | 0 | 18 | 122* | 120 | 5 | 95 | -3 | 101
COc1cccc(NC(=S)N(CCCN2CCCC2)Cc2cccn2Cc2ccc(Cl)cc2)c1 | 3 | 0 | 55* | 113 | 177* | 2 | 164 | 38 | 111
COC(=O)CCC(=O)Nc1ccc(C)cc1OC(=O)CCC(=O)OC | 0 | 0 | 28* | 114 | 115 | 0 | 96 | -4 | 101
CC(=O)Nc1ccc(NC(=O)CSc2nnc(-c3ccco3)o2)cc1 | 0 | 0 | 1 | 129* | 112 | 1 | 95 | -25 | 93
CC1CCN(S(=O)(=O)c2ccc(NC(=O)CN3CCCC(C)C3)cc2)CC1 (stereo not drawn) | 1 | 0 | -22 | 15*[inhibitor] | 24*[inhibitor] | 2 | 99 | 2 | 100
Cc1ccccc1CCNC(=O)c1ccc(Cl)c(S(=O)(=O)N2CC(C)OC(C)C2)c1 (stereo not drawn) | nt | 0 | nt | nt | nt | nt | nt | nt | nt
O=C(Cn1cc(SCc2cccc(Cl)c2)c2ccccc21)N1CCOCC1 | 1 | 0 | 1 | 140* | 111 | 2 | 101 | -17 | 98
Cc1ccc(C)c(S(=O)(=O)N2CCC(c3nc4c(nnn4Cc4ccc(F)cc4)c(=O)[nH]3)CC2)c1 | 0 | 0 | -6 | 90 | 87 | 1 | nt | nt | nt
O=C(c1ccccc1)c1ccc(OCC(O)CN2CCCCC2)cc1 (stereo not drawn) | 0 | 0 | 11 | 107 | 116 | 1 | nt | nt | nt
N/C(=N\OS(=O)(=O)c1ccc2ccccc2c1)c1cccnc1 | 1 | 0 | 1 | 83 | 104 | 10 | nt | nt | nt
SMILES | ABCB1 inh | Efflux pump inh | MEKK2 mut-MEK5 | MEKK3 PB1 HTS | MEKK2 WT-MEK5 | ABCG2 inh | MEKK2wt confirm | MEKK2mut confirm | MEKK3 confirm
C=CCc1ccc(OCC(O)CN2CCCCC2C)c(OC)c1 (stereo not drawn) | 1 | 0 | 42* | 104 | 136* | 3 | 123 | 15 | 101
O=C(CC1CCCCC1)NCc1ccccn1 | 0 | 0 | 6 | 122* | 122 | -3 | 120 | 15 | 103
COc1ccc(NC(=O)CCNS(=O)(=O)c2ccc3c(c2)CCC(=O)N3)cc1 | 1 | 0 | 1 | 96 | 97 | 2 | nt | nt | nt
Cc1cc2cc(CNC(=O)c3cc4ccccc4o3)ccc2n1C | 2 | 1 | -9 | 45*[inhibitor] | nt | 18 | 57 | -19 | 75
O=C(NC(=S)NCCC1=CCCCC1)c1ccccc1Br | -1 | 0 | -3 | 104 | 96 | -2 | nt | nt | nt
Cc1nn(CC(=O)NCCCN2CCN(Cc3ccccc3)CC2)c(=O)c2cc(-c3ccccc3)nn12 | nt | 0 | 16 | 103 | 116 | nt | nt | nt | nt
C=CCn1c(C)c(C(C)=O)c(N2CCN(C(c3ccccc3)c3ccccc3)CC2)nc1=S | 0 | 0 | -3 | 93 | 96 | -1 | nt | nt | nt
CCOc1ccc(NC(=S)NCCCN2CCN(c3ccc(OC)cc3)CC2)cc1 | 1 | 0 | 8 | 115 | 140* | 1 | 138 | 29 | 102
CCOc1cccc(OCCOCCOc2ccccc2C(C)=O)c1 | 2 | 2 | 2 | 193* | 111 | 29 | 95 | 4 | 100
Cc1ccc(S(=O)(=O)Oc2cccc(/C=N/Nc3ccc(C(=O)O)cc3)c2)cc1 | nt | 0 | 28 | 132* | 128 | nt | 105 | 7 | 104
O=S(=O)(NC1c2cccc3cccc(c23)C1Sc1ncccn1)c1ccccc1 (stereo not drawn) | 3 | 0 | 0 | 144* | 100 | 15 | 97 | -4 | 105
